Measurements published in ChEMBL document CHEMBL1154279, “Cytotoxic compounds from the stems of Cinnamomum tenuifolium” (J Nat Prod, 2009).

Columns and labels:
Assay type in all cases: functional
DU-145 [1] = test: Cell cycle arrest in human DU145 cells assessed as accumulation of cells at G2/M phase at 1 uM after 24 hrs using propidium iodide stain by flow cytometry
Outline: (§1)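 DU145 cells treated with 1, 5, 10 or 100 µM for 24 or 72 h; vehicle 1% DMSO in water. Adherent and floating cells pooled, fixed in PBS-MeOH (1:2) at 4 °C for at least 18 h, then stained 30 min at room temperature in the dark with propidium iodide 50 µg/mL plus RNase A 50 µg/mL. Flow cytometry, excitation 488 nm, emission above 580 nm, doublets gated out. Sub-G1 region taken as DNA damage; at least three runs.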

DU-145 [2] = test: Cell cycle arrest in human DU145 cells assessed as accumulation of cells at sub-G1 phase at 5 uM after 24 hrs using propidium iodide stain by flow cytometry; outline: as §1
DU-145 [3] = test: Cell cycle arrest in human DU145 cells assessed as accumulation of cells at G1 phase at 5 uM after 24 hrs using propidium iodide stain by flow cytometry; outline: as §1
DU-145 [4] = test: Cell cycle arrest in human DU145 cells assessed as accumulation of cells at S phase at 5 uM after 24 hrs using propidium iodide stain by flow cytometry; outline: as §1
DU-145 [5] = test: Cell cycle arrest in human DU145 cells assessed as accumulation of cells at G2/M phase at 5 uM after 24 hrs using propidium iodide stain by flow cytometry; outline: as §1
DU-145 [6] = test: Cell cycle arrest in human DU145 cells assessed as accumulation of cells at sub-G1 phase at 10 uM after 24 hrs using propidium iodide stain by flow cytometry; outline: as §1
DU-145 [7] = test: Cell cycle arrest in human DU145 cells assessed as accumulation of cells at G1 phase at 10 uM after 24 hrs using propidium iodide stain by flow cytometry; outline: as §1
DU-145 [8] = test: Cell cycle arrest in human DU145 cells assessed as accumulation of cells at S phase at 10 uM after 24 hrs using propidium iodide stain by flow cytometry; outline: as §1
DU-145 [9] = test: Cell cycle arrest in human DU145 cells assessed as accumulation of cells at G2/M phase at 10 uM after 24 hrs using propidium iodide stain by flow cytometry; outline: as §1
DU-145 [10] = test: Cell cycle arrest in human DU145 cells assessed as accumulation of cells at sub-G1 phase at 100 uM after 24 hrs using propidium iodide stain by flow cytometry; outline: as §1
DU-145 [11] = test: Cell cycle arrest in human DU145 cells assessed as accumulation of cells at G1 phase at 100 uM after 24 hrs using propidium iodide stain by flow cytometry; outline: as §1
DU-145 [12] = test: Cell cycle arrest in human DU145 cells assessed as accumulation of cells at S phase at 100 uM after 24 hrs using propidium iodide stain by flow cytometry; outline: as §1
DU-145 [13] = test: Cell cycle arrest in human DU145 cells assessed as accumulation of cells at G2/M phase at 100 uM after 24 hrs using propidium iodide stain by flow cytometry; outline: as §1
DU-145 [14] = test: Cell cycle arrest in human DU145 cells assessed as accumulation of cells at G2/M phase at 100 uM after 72 hrs using propidium iodide stain by flow cytometry; outline: as §1
DU-145 [15] = test: Cell cycle arrest in human DU145 cells assessed as accumulation of cells at S phase at 100 uM after 72 hrs using propidium iodide stain by flow cytometry; outline: as §1
DU-145 [16] = test: Cell cycle arrest in human DU145 cells assessed as accumulation of cells at G1 phase at 100 uM after 72 hrs using propidium iodide stain by flow cytometry; outline: as §1
DU-145 [17] = test: Cell cycle arrest in human DU145 cells assessed as accumulation of cells at sub-G1 phase at 100 uM after 72 hrs using propidium iodide stain by flow cytometry; outline: as §1
DU-145 [18] = test: Cell cycle arrest in human DU145 cells assessed as accumulation of cells at G2/M phase at 10 uM after 72 hrs using propidium iodide stain by flow cytometry; outline: as §1
DU-145 [19] = test: Cell cycle arrest in human DU145 cells assessed as accumulation of cells at S phase at 10 uM after 72 hrs using propidium iodide stain by flow cytometry; outline: as §1
DU-145 [20] = test: Cell cycle arrest in human DU145 cells assessed as accumulation of cells at G1 phase at 10 uM after 72 hrs using propidium iodide stain by flow cytometry; outline: as §1
DU-145 [21] = test: Cell cycle arrest in human DU145 cells assessed as accumulation of cells at sub-G1 phase at 10 uM after 72 hrs using propidium iodide stain by flow cytometry; outline: as §1
DU-145 [22] = test: Cell cycle arrest in human DU145 cells assessed as accumulation of cells at G2/M phase at 5 uM after 72 hrs using propidium iodide stain by flow cytometry; outline: as §1
DU-145 [23] = test: Cell cycle arrest in human DU145 cells assessed as accumulation of cells at S phase at 5 uM after 72 hrs using propidium iodide stain by flow cytometry; outline: as §1
DU-145 [24] = test: Cell cycle arrest in human DU145 cells assessed as accumulation of cells at G1 phase at 5 uM after 72 hrs using propidium iodide stain by flow cytometry; outline: as §1
DU-145 [25] = test: Cell cycle arrest in human DU145 cells assessed as accumulation of cells at sub-G1 phase at 5 uM after 72 hrs using propidium iodide stain by flow cytometry; outline: as §1
DU-145 [26] = test: Cell cycle arrest in human DU145 cells assessed as accumulation of cells at G2/M phase at 1 uM after 72 hrs using propidium iodide stain by flow cytometry; outline: as §1

Question: Which Activity (DU-145 [1]) does the source give for `CCCCCCCCCCCCCCCCCCCCCCCC/C=C(/C(=O)OC)[C@@H](O)C(C)=O` [SECOTENUIFOLIDE A] here?
Answer: 43.3%

Question: And the Activity (DU-145 [2])?
Answer: 19.02%

Question: What about the Activity (DU-145 [3]) of the same molecule?
Answer: 34.96%

Question: What about the Activity (DU-145 [4]) of the same molecule?
Answer: 4.96%

Question: What about the Activity (DU-145 [5]) of the same molecule?
Answer: 37.88%

Question: What about the Activity (DU-145 [6]) of the same molecule?
Answer: 19.72%

Question: What about the Activity (DU-145 [7]) of the same molecule?
Answer: 36.97%

Question: What about the Activity (DU-145 [8]) of the same molecule?
Answer: 3.8%

Question: And the Activity (DU-145 [9])?
Answer: 36.57%

Question: What about the Activity (DU-145 [10]) of the same molecule?
Answer: 24.88%

Question: And the Activity (DU-145 [11])?
Answer: 35.57%

Question: And the Activity (DU-145 [12])?
Answer: 10.04%

Question: And the Activity (DU-145 [13])?
Answer: 26.4%

Question: What about the Activity (DU-145 [14]) of the same molecule?
Answer: 30%

Question: And the Activity (DU-145 [15])?
Answer: 5.38%

Question: What about the Activity (DU-145 [16]) of the same molecule?
Answer: 28.57%

Question: And the Activity (DU-145 [17])?
Answer: 32.57%

Question: What about the Activity (DU-145 [18]) of the same molecule?
Answer: 30.83%

Question: What about the Activity (DU-145 [19]) of the same molecule?
Answer: 3.62%

Question: And the Activity (DU-145 [20])?
Answer: 48.3%

Question: And the Activity (DU-145 [21])?
Answer: 16.18%

Question: And the Activity (DU-145 [22])?
Answer: 31.74%

Question: What about the Activity (DU-145 [23]) of the same molecule?
Answer: 4.05%

Question: What about the Activity (DU-145 [24]) of the same molecule?
Answer: 48.96%

Question: And the Activity (DU-145 [25])?
Answer: 14.24%

Question: What about the Activity (DU-145 [26]) of the same molecule?
Answer: 33.68%
